Drawing on ChEMBL document CHEMBL1128218, “New alpha-thiol dipeptide dual inhibitors of angiotensin-I converting enzyme and neutral endopeptidase EC 3.4.24.11” (J Med Chem, 1995), this text covers IC50 for 13 compounds.

As a reminder, the IC50 is the point on the concentration scale where inhibition reaches its midpoint. A lower IC50 goes with inhibition by little substance.

In assay [1] the target is T1, Neprilysin (Rattus norvegicus, UniProt P07861).
T1 sequence (P07861 whole entry): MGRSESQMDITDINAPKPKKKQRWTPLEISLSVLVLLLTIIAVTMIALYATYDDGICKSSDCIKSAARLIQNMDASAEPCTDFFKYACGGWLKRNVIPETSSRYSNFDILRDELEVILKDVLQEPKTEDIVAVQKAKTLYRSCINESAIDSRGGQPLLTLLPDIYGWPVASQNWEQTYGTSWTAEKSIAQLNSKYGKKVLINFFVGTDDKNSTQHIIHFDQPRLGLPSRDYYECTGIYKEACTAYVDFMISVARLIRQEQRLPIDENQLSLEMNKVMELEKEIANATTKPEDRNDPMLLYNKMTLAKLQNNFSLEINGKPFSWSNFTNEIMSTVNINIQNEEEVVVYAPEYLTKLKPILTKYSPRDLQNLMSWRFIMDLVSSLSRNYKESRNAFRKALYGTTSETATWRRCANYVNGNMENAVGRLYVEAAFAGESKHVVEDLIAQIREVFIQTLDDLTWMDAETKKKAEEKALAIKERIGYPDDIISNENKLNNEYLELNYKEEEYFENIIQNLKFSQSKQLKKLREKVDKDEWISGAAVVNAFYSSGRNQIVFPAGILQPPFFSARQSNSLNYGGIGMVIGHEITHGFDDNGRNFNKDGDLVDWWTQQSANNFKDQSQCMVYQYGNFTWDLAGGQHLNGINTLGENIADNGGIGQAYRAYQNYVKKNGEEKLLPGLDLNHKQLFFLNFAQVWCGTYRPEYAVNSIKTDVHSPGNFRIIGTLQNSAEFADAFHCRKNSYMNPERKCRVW
Description: Evaluation of in vitro inhibitory activity against Neutral endopeptidase. The gist of the method: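 Rat kidney cortex membrane homogenate (4.2 μg protein) preincubated 10 min at 25 °C with increasing inhibitor concentrations. Then 500 μM GAAP (final) in 50 mM Tris pH 7.4 with leucine aminopeptidase M, 25 min at 25 °C. Done in duplicate; IC50 from curves of seven points near the IC50.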

Assay [2] concerns the target T2, Angiotensin-converting enzyme (Oryctolagus cuniculus, UniProt P12822).
T2 sequence (P12822 whole entry): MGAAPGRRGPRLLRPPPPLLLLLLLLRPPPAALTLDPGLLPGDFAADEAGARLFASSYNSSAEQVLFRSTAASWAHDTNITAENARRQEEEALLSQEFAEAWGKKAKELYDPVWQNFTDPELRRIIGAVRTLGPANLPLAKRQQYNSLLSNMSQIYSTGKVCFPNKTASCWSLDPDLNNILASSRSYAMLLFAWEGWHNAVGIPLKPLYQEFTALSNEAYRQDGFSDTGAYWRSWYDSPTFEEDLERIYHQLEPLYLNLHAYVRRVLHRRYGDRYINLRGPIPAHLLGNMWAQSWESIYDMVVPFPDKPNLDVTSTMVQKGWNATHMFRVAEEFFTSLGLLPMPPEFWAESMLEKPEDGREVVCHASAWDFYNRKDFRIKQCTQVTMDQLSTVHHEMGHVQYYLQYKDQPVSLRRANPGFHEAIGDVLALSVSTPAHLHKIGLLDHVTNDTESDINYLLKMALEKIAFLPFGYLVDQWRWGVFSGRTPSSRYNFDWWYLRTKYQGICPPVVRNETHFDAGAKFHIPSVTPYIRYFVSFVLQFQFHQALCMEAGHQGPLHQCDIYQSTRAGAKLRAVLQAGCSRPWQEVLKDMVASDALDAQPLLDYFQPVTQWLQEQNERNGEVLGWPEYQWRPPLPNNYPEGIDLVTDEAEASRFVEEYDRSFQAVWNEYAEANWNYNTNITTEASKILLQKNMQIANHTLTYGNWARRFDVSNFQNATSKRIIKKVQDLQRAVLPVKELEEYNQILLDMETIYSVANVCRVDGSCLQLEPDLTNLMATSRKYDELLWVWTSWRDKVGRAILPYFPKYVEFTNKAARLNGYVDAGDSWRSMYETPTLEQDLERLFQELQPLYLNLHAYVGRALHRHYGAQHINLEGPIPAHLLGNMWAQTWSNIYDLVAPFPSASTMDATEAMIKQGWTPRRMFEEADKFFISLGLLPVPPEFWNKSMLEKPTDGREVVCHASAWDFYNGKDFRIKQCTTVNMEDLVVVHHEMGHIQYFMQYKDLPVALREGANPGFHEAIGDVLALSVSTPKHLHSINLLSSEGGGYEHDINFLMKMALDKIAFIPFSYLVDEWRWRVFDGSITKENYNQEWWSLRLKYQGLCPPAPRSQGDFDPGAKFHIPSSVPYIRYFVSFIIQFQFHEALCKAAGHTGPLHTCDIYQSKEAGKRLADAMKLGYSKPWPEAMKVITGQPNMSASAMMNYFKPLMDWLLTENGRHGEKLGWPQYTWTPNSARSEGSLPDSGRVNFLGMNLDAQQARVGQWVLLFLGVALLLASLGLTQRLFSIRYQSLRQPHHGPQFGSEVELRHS
Description: Evaluation of in vitro inhibitory activity against Angiotensin I converting enzyme. The gist of the method: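 Rabbit lung ACE in 300 mM NaCl, 100 mM KH2PO4 (pH 8.3). Enzyme and drug mixed, then hippurylhistidylleucine (2 mg/mL stock) added and incubated 75 min at room temperature. Stopped with 1 N NaOH, o-phthalaldehyde added for 10 min at 25 °C, acidified with HCl, OD read at 360 nm.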

For the compound `CC(C)[C@H](S)C(=O)NC1(C(=O)N[C@@H](Cc2ccc(O)cc2)C(=O)O)CC1`, the IC50 in assay [1] was determined as 5 nM; in assay [2] it was 15 nM.

In the case of `CC(C)[C@H](S)C(=O)NC1(C(=O)N[C@@H](CCc2ccccc2)C(=O)O)CCCC1`, the IC50 was determined as 1.2 nM in assay [1] and 30 nM in assay [2].

In the case of `O=C(CS)NC1(C(=O)N[C@@H](Cc2ccc(O)cc2)C(=O)O)CCCC1`, the figures for the half-maximal inhibitory concentration (IC50) in assay [1] and in assay [2] were 15 nM and 58 nM, respectively.

As for `CC(C)[C@H](S)C(=O)NC1(C(=O)N[C@@H](Cc2ccc(O)cc2)C(=O)O)CCOCC1`, the IC50 was found to be 6.4 nM in assay [1] and 11 nM in assay [2].

With `CC(C)[C@H](S)C(=O)NC(C)(C)C(=O)N[C@@H](Cc1ccc(O)cc1)C(=O)O`, the IC50 in assay [1] came to 9.2 nM; in assay [2], 15 nM.

Take `CC(C)[C@H](S)C(=O)NC1(C(=O)N[C@@H](Cc2ccc(O)cc2)C(=O)O)Cc2ccccc2C1`: the figures for the IC50 in assay [1] and in assay [2] were 25 nM and 26 nM, respectively.

Regarding `CC(C)[C@H](S)C(=O)NC1(C(=O)N[C@@H](Cc2ccc(F)cc2)C(=O)O)CCCC1`, the IC50 in assay [1] was 1.8 nM; in assay [2], 24 nM.

Consider `CC(C)[C@H](S)C(=O)NC1(C(=O)N[C@@H](Cc2ccsc2)C(=O)O)CCCC1`, for which the IC50 in assay [1] amounted to 2.6 nM; in assay [2] it was 11 nM.

`CC(C)[C@H](S)C(=O)NC1(C(=O)N[C@@H](Cc2ccc(O)cc2)C(=O)O)CCCC1`: the figures for the IC50 in assay [1] and in assay [2] were 1.5 nM and 7 nM, respectively.

Turning to `CC(C)[C@H](S)C(=O)NC1(C(=O)N[C@@H](Cc2ccccn2)C(=O)O)CCCC1`, the IC50 in assay [1] is 3 nM; in assay [2] it was 35 nM.

`CC(C)[C@H](S)C(=O)NC1(C(=O)N[C@@H](Cc2cccs2)C(=O)O)CCCC1`: the IC50 in assay [1] stood at 1.5 nM; in assay [2], 18 nM.

Take `CC(C)[C@H](S)C(=O)NC1(C(=O)N[C@@H](Cc2c[nH]c3ccccc23)C(=O)O)CCCC1`: the IC50 came to 2.1 nM in assay [1] and 10 nM in assay [2].

Consider `O=C(O)[C@H](Cc1ccc(O)cc1)NC(=O)C1(NC(=O)[C@@H](S)Cc2ccccc2)CCCC1`, for which the IC50 was 3 nM in assay [1] and 22 nM in assay [2].
